Measurements: ChEMBL document CHEMBL4811303, “Synthesis and evaluation of trypanocidal activity of derivatives of naturally occurring 2,5-diphenyloxazoles” (Bioorg Med Chem, 2021)
pIC50: −log10 of the molar value.

Columns and labels:
[1] = Selectivity index, ratio of IC50 for cytotoxicity against bovine MDBK cells to IC50 for Trypanocidal activity against Trypanosoma evansi
[2] = Selectivity index, ratio of IC50 for cytotoxicity against bovine MDBK cells to IC50 for Trypanocidal activity against Trypanosoma brucei rhodesiense
[3] = Selectivity index, ratio of IC50 for cytotoxicity against bovine MDBK cells to IC50 for Trypanocidal activity against Trypanosoma congolense
Trypanosoma congolense = assay: Trypanocidal activity against Trypanosoma congolense assessed as reduction in intracellular ATP production incubated for 72 hrs by CellTiter-Glo luminescent cell viability assay; assay type: functional, organism-based
In short: (§1)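 Bloodstream trypanosomes in 96-well culture were exposed to compound in 5-fold serial dilutions from 25 µg/mL to 1.6 ng/mL for 72 h. Seeding and temperature: T. b. brucei, T. b. gambiense and T. b. rhodesiense at 5×10^3 cells/mL and 37 °C; T. evansi at 1×10^4 cells/mL and 37 °C; T. congolense at 2×10^5 cells/mL and 33 °C. Viability was read as intracellular ATP by CellTiter-Glo luminescence. Three replicates; IC50 calculated.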

Trypanosoma evansi = assay: Trypanocidal activity against Trypanosoma evansi assessed as reduction in intracellular ATP production incubated for 72 hrs by CellTiter-Glo luminescent cell viability assay; assay type: functional, organism-based
In short: as §1

[4] = test system: Trypanosoma brucei gambiense; assay: Trypanocidal activity against Trypanosoma brucei gambiense assessed as reduction in intracellular ATP production incubated for 72 hrs by CellTiter-Glo luminescent cell viability assay; assay type: functional, organism-based
In short: as §1

MDBK cells (Bos taurus) = assay: Cytotoxicity against bovine MDBK cells assessed as reduction in cell viability incubated for 72 hrs by CCK8 assay
[5] = test system: Trypanosoma brucei rhodesiense; assay: Trypanocidal activity against Trypanosoma brucei rhodesiense assessed as reduction in intracellular ATP production incubated for 72 hrs by CellTiter-Glo luminescent cell viability assay; assay type: functional, organism-based
In short: as §1

[6] = Selectivity index, ratio of IC50 for cytotoxicity against bovine MDBK cells to IC50 for Trypanocidal activity against Trypanosoma brucei brucei; settings: cattle
[7] = Selectivity index, ratio of IC50 for cytotoxicity against bovine MDBK cells to IC50 for Trypanocidal activity against Trypanosoma brucei gambiense; settings: cattle
[8] = test system: Trypanosoma brucei brucei; assay: Trypanocidal activity against Trypanosoma brucei brucei assessed as reduction in intracellular ATP production incubated for 72 hrs by CellTiter-Glo luminescent cell viability assay; assay type: functional, organism-based
In short: as §1

Structure (SMILES)	selectivity ratio [1]	selectivity ratio [2]	selectivity ratio [3]	pIC50 (Trypanosoma congolense)	pIC50 (Trypanosoma evansi)	pIC50 [4]	pIC50 (MDBK cells (Bos taurus))	pIC50 [5]	selectivity ratio [6]	selectivity ratio [7]	pIC50 [8]
COc1cccc(-c2cnc(-c3cccc(OC)c3OC)o2)c1	1.4	1.3	9.3	4.99	4.17	4.13	4.02	4.12	1.3	1.3	4.12
COc1cccc(-c2ncc(-c3ccccc3OC)o2)c1	< 1.8	< 1.8	24	5.17	< 4.05	< 4.05	3.79	< 4.05	< 1.8	< 1.8	< 4.05
Oc1ccccc1-c1cnc(-c2cccc(O)c2O)o1	1.5	2.5	6.3	5.96	5.33	4.87	5.15	5.55	0.77	0.52	5.04
COc1cccc(-c2ncc(-c3c(OC)cccc3OC)o2)c1OC	3.4	2.8	12	5.11	4.58	4.59	4.04	4.49	2.9	3.5	4.50
COc1ccccc1-c1cnc(-c2c(OC)cccc2OC)o1	1.7	2	7.1	5.28	4.66	4.61	4.42	4.74	1.9	1.5	4.71
CC(=O)Oc1ccccc1-c1cnc(-c2cccc(OC(C)=O)c2OC(C)=O)o1	0.96	2.1	6.6	6.10	5.25	5.19	5.28	5.60	1.2	0.82	5.34
COc1cccc(-c2cnc(-c3ccc(OC)c(OC)c3OC)o2)c1OC	> 14	> 4.2	> 5.3	4.29	4.70	4.20	< 3.57	4.19	> 4.2	> 4.3	4.19
COc1cccc(-c2ncc(-c3ccc4ccccc4c3)o2)c1OC	0.6	0.6	0.93	4.34	4.15	4.29	4.37	4.14	0.6	0.83	4.15
Oc1ccccc1-c1cnc(-c2cccc(O)c2O)s1	5	2.6	8.8	5.64	5.40	5.09	4.70	5.11	2.6	2.4	5.11
COc1cccc(-c2cnc(-c3cccc(OC)c3)o2)c1	> 6.6	> 5.3	> 17	4.67	4.27	4.17	< 3.45	4.18	> 5.7	> 5.3	4.21
COc1cccc(-c2ncc(-c3ccc(OC)c(OC)c3OC)o2)c1OC	1.7	1.5	4.2	4.63	4.22	4.20	4.00	4.19	1.5	1.6	4.19
